Assay results from ChEMBL document CHEMBL4024792, “(N-Hydroxycarbonylbenylamino)quinolines as Selective Histone Deacetylase 6 Inhibitors Suppress Growth of Multiple Myeloma in Vitro and in Vivo” (J Med Chem, 2018).
The source made the active and inactive calls. The rule behind the calls is not given here.

How the values were obtained:
Histone deacetylase 1 = Histone deacetylase 1 (Homo sapiens, UniProt Q13547); experiment: Inhibition of full length recombinant human C-terminal FLAG/His-tagged HDAC1 expressed in baculovirus infected sf21 cells using RHK-K(Ac)-AMC as substrate after 60 mins by fluorescence assay
Sequence of Histone deacetylase 1 (Q13547 whole entry): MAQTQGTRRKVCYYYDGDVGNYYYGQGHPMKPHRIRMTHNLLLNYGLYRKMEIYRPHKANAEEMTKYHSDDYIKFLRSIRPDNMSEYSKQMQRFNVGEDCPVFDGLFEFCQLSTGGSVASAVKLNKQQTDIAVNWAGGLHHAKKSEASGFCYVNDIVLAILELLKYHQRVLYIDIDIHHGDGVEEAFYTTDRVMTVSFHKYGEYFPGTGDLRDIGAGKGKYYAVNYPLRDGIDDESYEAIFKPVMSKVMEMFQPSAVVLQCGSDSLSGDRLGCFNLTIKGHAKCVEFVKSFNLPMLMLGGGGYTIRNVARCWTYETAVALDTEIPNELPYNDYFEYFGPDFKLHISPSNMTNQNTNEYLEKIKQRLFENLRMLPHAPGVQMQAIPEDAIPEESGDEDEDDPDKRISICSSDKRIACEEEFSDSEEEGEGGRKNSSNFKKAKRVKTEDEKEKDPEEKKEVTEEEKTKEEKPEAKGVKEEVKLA

[1] = target: T1, NAD-dependent protein deacetylase sirtuin-1 (Homo sapiens, UniProt Q96EB6); experiment: Inhibition of recombinant human N-terminal His-tagged SIRT1 (1 to 747 end residues) expressed in Escherichia coli using Ac-RHK-K(Ac)-AMC as substrate after 30 mins in presence of NAD+ by fluorescence assay
T1 sequence (Q96EB6 whole entry): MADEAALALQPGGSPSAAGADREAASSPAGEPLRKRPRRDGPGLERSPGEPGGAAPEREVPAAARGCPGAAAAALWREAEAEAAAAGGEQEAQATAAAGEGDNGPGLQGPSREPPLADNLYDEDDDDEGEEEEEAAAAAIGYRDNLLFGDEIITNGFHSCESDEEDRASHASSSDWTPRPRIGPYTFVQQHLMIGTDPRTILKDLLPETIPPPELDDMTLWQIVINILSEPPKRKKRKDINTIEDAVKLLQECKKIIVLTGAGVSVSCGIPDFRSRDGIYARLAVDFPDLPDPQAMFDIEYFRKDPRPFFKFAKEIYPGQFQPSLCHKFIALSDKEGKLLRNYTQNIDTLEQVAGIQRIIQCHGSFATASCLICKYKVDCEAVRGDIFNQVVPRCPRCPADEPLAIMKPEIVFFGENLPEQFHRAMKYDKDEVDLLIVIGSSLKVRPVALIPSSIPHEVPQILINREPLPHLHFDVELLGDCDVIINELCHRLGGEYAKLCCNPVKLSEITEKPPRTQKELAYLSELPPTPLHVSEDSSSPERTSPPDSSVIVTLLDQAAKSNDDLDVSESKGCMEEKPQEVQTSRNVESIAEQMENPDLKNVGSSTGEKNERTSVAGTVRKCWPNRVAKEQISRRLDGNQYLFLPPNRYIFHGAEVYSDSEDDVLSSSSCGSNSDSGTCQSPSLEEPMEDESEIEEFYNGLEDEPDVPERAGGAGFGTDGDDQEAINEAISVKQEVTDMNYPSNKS

NCI-H929 [2] = experiment: Antiproliferative activity against human NCI-H929 cells after 48 hrs by SRB assay; format: functional; details: NCI-H929, 48 h
Summary of the method: (§1)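 Cells were exposed to test compounds at the indicated concentrations for 48 h. They were then fixed with 10% trichloroacetic acid, stained 30 min with 0.4% SRB in 1% AcOH, and washed with 1% AcOH. Bound dye was solubilized in 10 mM Tris base and OD read at 510 nm. Lines cultured in RPMI 1640 with 20% FBS and penicillin/streptomycin, 37°C, 5% CO2.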

[3] = Antiproliferative activity against human HS5 cells after 48 hrs by SRB assay; format: cell-based; summary of the method: as §1
NCI-H929 [4] = experiment: Cell cycle arrest in human NCI-H929 cells assessed as accumulation at sub-G1 phase at 5 uM after 24 hrs by propidium iodide staining based flow cytometry (reference value: 5.59%); format: functional
NCI-H929 [5] = experiment: Cell cycle arrest in human NCI-H929 cells assessed as accumulation at G0/G1 phase at 5 uM after 24 hrs by propidium iodide staining based flow cytometry (reference value: 49.39%); format: functional
NCI-H929 [6] = experiment: Cell cycle arrest in human NCI-H929 cells assessed as accumulation at G2/M phase at 5 uM after 24 hrs by propidium iodide staining based flow cytometry (reference value: 31.63%); format: functional
RPMI-8226 [7] = experiment: Cell cycle arrest in human RPMI8226 cells assessed as accumulation at G0/G1 phase at 5 uM after 24 hrs in presence of bortezomib by propidium iodide staining based flow cytometry (reference value: 44.67%); format: functional
U-266 [8] = experiment: Cell cycle arrest in human U266 cells assessed as accumulation at sub-G1 phase at 5 uM after 24 hrs in presence of bortezomib by propidium iodide staining based flow cytometry (reference value: 10.76%); format: functional
U-266 [9] = experiment: Cell cycle arrest in human U266 cells assessed as accumulation at S phase at 5 uM after 24 hrs in presence of bortezomib by propidium iodide staining based flow cytometry (reference value: 14.05%); format: functional
U-266 [10] = experiment: Cell cycle arrest in human U266 cells assessed as accumulation at G2/M phase at 5 uM after 24 hrs in presence of bortezomib by propidium iodide staining based flow cytometry (reference value: 35.13%); format: functional
NCI-H929 [11] = experiment: Cell cycle arrest in human NCI-H929 cells assessed as accumulation at sub-G1 phase at 5 uM after 24 hrs in presence of bortezomib by propidium iodide staining based flow cytometry (reference value: 5.59%); format: functional
RPMI-8226 [12] = experiment: Induction of apoptosis in human RPMI8226 cells at 5 uM after 24 hrs by Annexin V/propidium iodide staining based flow cytometry; format: functional, cell-based
NCI-H929 [13] = experiment: Induction of apoptosis in human NCI-H929 cells at 5 uM after 24 hrs by Annexin V/propidium iodide staining based flow cytometry; format: functional, cell-based
RPMI-8226 [14] = experiment: Antitumor activity against human RPMI8226 cells xenografted in nude mouse assessed as tumor growth inhibition at 30 mg/kg, iv or ip administered for 5 days followed by 2 days off for 35 days relative to control; format: functional; details: read-out: TGI
Summary of the method: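 RPMI 8226 cells (1 × 10^7) implanted s.c. in eight-week-old male nude mice. At mean tumor volume 200 mm3, mice randomized into four groups (n = 8). Caliper measurement every 3–4 days, volume L×W²/2. %TGI computed from treated versus control volume changes relative to time 0.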

Mus musculus = experiment: Toxicity in nude mouse xenografted with human RPMI8226 cells assessed as change in body weight at 30 mg/kg, iv or ip administered for 5 days followed by 2 days off for 35 days; format: organism-based; details: in vivo
Summary of the method: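 Male 8-week nude mice implanted sc with 1×10^7 RPMI 8226 cells, randomized at ~200 mm3 (n = 8). […] Vehicle: 0.5% EtOH/0.5% Cremophor in 5% dextran.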

[15] = Stability in Sprague-Dawley rat hepatocytes assessed as parent compound remaining at 10 uM after 60 mins by LC-MS/MS analysis; format: ADME, cell-based, Hepatocyte; details: read-out: Stability
Summary of the method: (§2)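 Cryopreserved hepatocytes (Sprague-Dawley rat, beagle dog, human) incubated with compound at 10 µM, 37 °C, for up to 4 h. About 0.5×10^6 cells/well for rat and dog, 0.24×10^6 for human.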

[16] = Stability in beagle dog hepatocytes assessed as parent compound remaining at 10 uM after 60 mins by LC-MS/MS analysis; format: ADME, cell-based, Canis lupus familiaris, Hepatocyte; details: read-out: Stability; summary of the method: as §2
Salmonella typhimurium [17] = experiment: Mutagenicity in Salmonella typhimurium TA98 assessed as increase in number of revertant colonies at 3 to 3000 ug/plate in presence of S9 fraction by Ames test; format: toxicity; details: salmonella enterica subsp. enterica serovar typhimurium
Summary of the method: (§3)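 Ames test, TA98 and TA100. Overnight broth cultures preincubated 20 min at 35-37 °C with compound (DMSO stock) plus Aroclor 1254-induced rat liver S9 mix or PBS, then plated in top agar with 0.05 mM histidine/biotin. Final 3-3000 µg/plate; revertants counted after 72 h at 37 °C. ≥3-fold over vehicle = mutagenic; ≤50% = cytotoxic.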

Salmonella typhimurium [18] = experiment: Mutagenicity in Salmonella typhimurium TA100 assessed as increase in number of revertant colonies at 3 to 3000 ug/plate in presence of S9 fraction by Ames test; format: toxicity; details: salmonella enterica subsp. enterica serovar typhimurium; summary of the method: as §3

| IC50 (Histone deacetylase 1) [µM] | IC50 [1] [µM] | GI50 (NCI-H929 [2]) [µM] | remaining at 1 h, 10 µM [15] [%] | remaining at 1 h, 10 µM [16] [%] | SMILES | GI50 at 48 h [3] [µM] | Activity (NCI-H929 [4]) [%] | Activity (NCI-H929 [5]) [%] | Activity (NCI-H929 [6]) [%] | Activity (RPMI-8226 [7]) [%] | Activity (U-266 [8]) [%] | Activity (U-266 [9]) [%] | Activity (U-266 [10]) [%] | Activity (NCI-H929 [11]) [%] | Activity (RPMI-8226 [12]) | Activity (NCI-H929 [13]) | inhibition in vivo at 30 mg/kg (RPMI-8226 [14]) [%] | Activity (Mus musculus) | Activity (Salmonella typhimurium [17]) | Activity (Salmonella typhimurium [18]) |
| --- | --- | --- | --- | --- | --- | --- | --- | --- | --- | --- | --- | --- | --- | --- | --- | --- | --- | --- | --- | --- |
| 9.55 | > 20 | 9.14 | 28.4 | 70.6 | O=C(NO)c1ccc(CNc2cccc3cccnc23)cc1 | > 100 | 24.71 | 35.59 | 31.28 | 6.3 | 45.29 | 7.56 | 21.52 | 74.13 | Active | Active | 60.4 | Non-Toxic | Non-Toxic | Non-Toxic |
| 7.05 | > 20 | 6.2 | – | – | O=C(NO)c1ccc(CNc2cccc3ncccc23)cc1 | > 100 | – | – | – | – | – | – | – | – | – | – | – | – | – | – |
